From ChEMBL document CHEMBL1124478, “Cardiotonic agents. 5. Fragments from the heterocycle-phenyl-imidazole pharmacophore” (J Med Chem, 1989)

Experiments:
[1] = species: Mustela putorius furo; experiment: 20% increase in contractile force (CF) of ferret papillary muscle; format: functional, Muscle tissue
In short: (§1)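 Isolated ferret papillary muscle in vitro. Value is the drug concentration (μM) giving a 20% rise in contractile force, the mean of at least two determinations, with ranges within ±10%. NR means that level was not reached at 100 μM. Responses were also tested with 1 μM propranolol and, for some compounds, 10 μM cimetidine.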

[2] = system: cAMP phosphodiesterase (Canis familiaris); experiment: Inhibition of crude canine cardiac c-AMP phosphodiesterase at 100 uM; settings: Canis lupus familiaris
[3] = Inhibition of crude canine cardiac c-AMP phosphodiesterase; design: species or system Canis lupus familiaris
In short: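 Crude cAMP phosphodiesterase came from canine cardiac tissue homogenates. IC50 (μM) is the mean of at least three determinations, with ranges within ±10%. Where 50% inhibition was not reached at 100 μM, the percent inhibition at 100 μM drug was recorded instead.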

[4] = species: Mustela putorius furo; experiment: Increase in contractile force (CF) of ferret papillary muscle; NR = not reached at 100 uM; format: functional; settings: Muscle tissue; in short: as §1

Row | Compound | inhibition [2] [%] | IC50 [3] [µM] | C20 [1] [µM] | C20 [4]
1 | Cc1nc(O)c(C#N)c(NCCc2c[nH]cn2)n1 | – | 4 | 0.2 | –
2 | CCc1[nH]c(O)nc1C(=O)NCCc1c[nH]cn1 | 25 | – | 10 | –
3 | CCc1[nH]c(O)nc1C(=O)NCCCn1ccnc1 | 5 | – | – | Not reached
4 | CCc1[nH]c(O)nc1C(=O)c1ccc(-n2ccnc2C)cc1 | – | – | 0.7 | –
5 | CCc1[nH]c(O)nc1C(=O)OC | 10 | – | – | Not reached
6 | COc1ccc(C(=O)N2CCN(c3ccc4c(c3)CCC(=O)N4)CC2)cc1OC [VESNARINONE] | – | 32 | 2.3 | –

Now from value to molecule, other results behind:

Row | inhibition [2] [%] | IC50 [3] [µM] | Compound | C20 [1] [µM] | C20 [4]
7 | 15 | – | CC(=O)c1ccc(-n2ccnc2C)cc1 | 25 | –
8 | – | 2 | CCc1[nH]c(O)nc1C(=O)c1ccc(-n2ccnc2)cc1 | 0.05 | –
9 | – | 54 | CCc1[nH]c(O)nc1C(=O)c1ccccc1 | 2 | –
10 | – | 4 | Cc1nc(=O)c(C#N)c(NCc2cccnc2)[nH]1 [PELRINONE] | 0.2 | –
11 | – | 71 | O=C1CCc2cc(-n3ccnc3)ccc2N1 | 1.6 | –
